In ChEMBL document CHEMBL3864165, “Design, synthesis, and AChE inhibitory activity of new benzothiazole-piperazines” (Bioorg Med Chem Lett, 2016):

How the values were obtained:
[1] = biological target: Acetylcholinesterase (Electrophorus electricus) (UniProt O42275); assay: Inhibition of electric eel AChE at 10^-6 M preincubated for 15 mins followed by acetylthiocholine iodide substrate addition measured for 5 mins by Ellman's spectrophotometric method relative to control
Acetylcholinesterase [2] = biological target: T1, Acetylcholinesterase (Electrophorus electricus, UniProt O42275); assay: Inhibition of electric eel AChE preincubated for 15 mins followed by acetylthiocholine iodide substrate addition measured for 5 mins by Ellman's spectrophotometric method
[3] = biological target: Acetylcholinesterase (Electrophorus electricus) (UniProt O42275); assay: Inhibition of electric eel AChE at 10^-7 M preincubated for 15 mins followed by acetylthiocholine iodide substrate addition measured for 5 mins by Ellman's spectrophotometric method relative to control
[4] = biological target: Acetylcholinesterase (Electrophorus electricus) (UniProt O42275); assay: Inhibition of electric eel AChE at 10^-3 M preincubated for 15 mins followed by acetylthiocholine iodide substrate addition measured for 5 mins by Ellman's spectrophotometric method relative to control
[5] = biological target: Acetylcholinesterase (Electrophorus electricus) (UniProt O42275); assay: Inhibition of electric eel AChE at 10^-4 M preincubated for 15 mins followed by acetylthiocholine iodide substrate addition measured for 5 mins by Ellman's spectrophotometric method relative to control
Acetylcholinesterase [6] = biological target: T1, Acetylcholinesterase; assay: Mixed-type inhibition of electric eel AChE preincubated for 15 mins followed by acetylthiocholine iodide substrate addition measured for 5 mins by Lineweaver-Burk plot analysis
In short: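 Substrate-velocity curves recorded with and without inhibitor, with initial velocities measured at acetylthiocholine (ATC) concentrations from 600 µM down to 18.75 µM. Data analysed as 1/V plots. Ki taken as the x-axis intercept of a secondary plot of 1/V versus inhibitor concentration.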

[7] = Cytotoxicity against mouse NIH/3T3 cells after 24 hrs by MTT assay; conditions: NIH/3T3 cells
[8] = Ratio of compound IC50 to donepezil IC50 for mouse NIH/3T3 cells; type: ADME, cell-based; conditions: read-out: Ratio IC50
Salmonella typhimurium [9] = assay: Genotoxicity in Salmonella typhimurium TA98 assessed as increase in number of revertants at 0.156 mg/ml in presence of aroclor-1254-induced Sprague-Dawley rat liver S9 fraction by Ames-MPF assay relative to control; type: toxicity, organism-based; conditions: salmonella enterica subsp. enterica serovar typhimurium
In short: (§1)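 Ames MPF microplate fluctuation format, run with and without S9 metabolic activation. The read-out is the count of positive (revertant) wells. A run is accepted only when positive controls give more than 25 positive wells and negative controls give fewer than eight.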

Salmonella typhimurium [10] = assay: Genotoxicity in Salmonella typhimurium TA98 assessed as increase in number of revertants at 0.3125 mg/ml in presence of aroclor-1254-induced Sprague-Dawley rat liver S9 fraction by Ames-MPF assay relative to control; type: toxicity, organism-based; conditions: salmonella enterica subsp. enterica serovar typhimurium; in short: as §1
Salmonella typhimurium [11] = assay: Genotoxicity in Salmonella typhimurium TA98 assessed as increase in number of revertants at 0.625 mg/ml in presence of aroclor-1254-induced Sprague-Dawley rat liver S9 fraction by Ames-MPF assay relative to control; type: toxicity, organism-based; conditions: salmonella enterica subsp. enterica serovar typhimurium; in short: as §1
Salmonella typhimurium [12] = assay: Genotoxicity in Salmonella typhimurium TA98 assessed as increase in number of revertants at 1.25 mg/ml in presence of aroclor-1254-induced Sprague-Dawley rat liver S9 fraction by Ames-MPF assay relative to control; type: toxicity, organism-based; conditions: salmonella enterica subsp. enterica serovar typhimurium; in short: as §1
Salmonella typhimurium [13] = assay: Genotoxicity in Salmonella typhimurium TA98 assessed as increase in number of revertants at 2.5 mg/ml in presence of aroclor-1254-induced Sprague-Dawley rat liver S9 fraction by Ames-MPF assay relative to control; type: toxicity, organism-based; conditions: salmonella enterica subsp. enterica serovar typhimurium; in short: as §1
Salmonella typhimurium [14] = assay: Genotoxicity in Salmonella typhimurium TA98 assessed as increase in number of revertants at 5 mg/ml in presence of aroclor-1254-induced Sprague-Dawley rat liver S9 fraction by Ames-MPF assay relative to control; type: toxicity, organism-based; conditions: salmonella enterica subsp. enterica serovar typhimurium; in short: as §1
Salmonella typhimurium [15] = assay: Genotoxicity in Salmonella typhimurium TA98 assessed as increase in number of revertants at 0.156 mg/ml in absence of aroclor-1254-induced Sprague-Dawley rat liver S9 fraction by Ames-MPF assay relative to control; type: toxicity, organism-based; conditions: salmonella enterica subsp. enterica serovar typhimurium; in short: as §1
Salmonella typhimurium [16] = assay: Genotoxicity in Salmonella typhimurium TA98 assessed as increase in number of revertants at 0.3125 mg/ml in absence of aroclor-1254-induced Sprague-Dawley rat liver S9 fraction by Ames-MPF assay relative to control; type: toxicity, organism-based; conditions: salmonella enterica subsp. enterica serovar typhimurium; in short: as §1
Salmonella typhimurium [17] = assay: Genotoxicity in Salmonella typhimurium TA98 assessed as increase in number of revertants at 0.625 mg/ml in absence of aroclor-1254-induced Sprague-Dawley rat liver S9 fraction by Ames-MPF assay relative to control; type: toxicity, organism-based; conditions: salmonella enterica subsp. enterica serovar typhimurium; in short: as §1
Salmonella typhimurium [18] = assay: Genotoxicity in Salmonella typhimurium TA98 assessed as increase in number of revertants at 1.25 mg/ml in absence of aroclor-1254-induced Sprague-Dawley rat liver S9 fraction by Ames-MPF assay relative to control; type: toxicity, organism-based; conditions: salmonella enterica subsp. enterica serovar typhimurium; in short: as §1
Salmonella typhimurium [19] = assay: Genotoxicity in Salmonella typhimurium TA98 assessed as increase in number of revertants at 2.5 mg/ml in absence of aroclor-1254-induced Sprague-Dawley rat liver S9 fraction by Ames-MPF assay relative to control; type: toxicity, organism-based; conditions: salmonella enterica subsp. enterica serovar typhimurium; in short: as §1
Salmonella typhimurium [20] = assay: Genotoxicity in Salmonella typhimurium TA98 assessed as increase in number of revertants at 5 mg/ml in absence of aroclor-1254-induced Sprague-Dawley rat liver S9 fraction by Ames-MPF assay relative to control; type: toxicity, organism-based; conditions: salmonella enterica subsp. enterica serovar typhimurium; in short: as §1
Salmonella typhimurium [21] = assay: Genotoxicity in Salmonella typhimurium TA100 assessed as increase in number of revertants at 0.156 mg/ml in presence of aroclor-1254-induced Sprague-Dawley rat liver S9 fraction by Ames-MPF assay relative to control; type: toxicity, organism-based; conditions: salmonella enterica subsp. enterica serovar typhimurium; in short: as §1
Salmonella typhimurium [22] = assay: Genotoxicity in Salmonella typhimurium TA100 assessed as increase in number of revertants at 0.3125 mg/ml in presence of aroclor-1254-induced Sprague-Dawley rat liver S9 fraction by Ames-MPF assay relative to control; type: toxicity, organism-based; conditions: salmonella enterica subsp. enterica serovar typhimurium; in short: as §1
Salmonella typhimurium [23] = assay: Genotoxicity in Salmonella typhimurium TA100 assessed as increase in number of revertants at 0.625 mg/ml in presence of aroclor-1254-induced Sprague-Dawley rat liver S9 fraction by Ames-MPF assay relative to control; type: toxicity, organism-based; conditions: salmonella enterica subsp. enterica serovar typhimurium; in short: as §1
Salmonella typhimurium [24] = assay: Genotoxicity in Salmonella typhimurium TA100 assessed as increase in number of revertants at 1.25 mg/ml in presence of aroclor-1254-induced Sprague-Dawley rat liver S9 fraction by Ames-MPF assay relative to control; type: toxicity, organism-based; conditions: salmonella enterica subsp. enterica serovar typhimurium; in short: as §1
Salmonella typhimurium [25] = assay: Genotoxicity in Salmonella typhimurium TA100 assessed as increase in number of revertants at 2.5 mg/ml in presence of aroclor-1254-induced Sprague-Dawley rat liver S9 fraction by Ames-MPF assay relative to control; type: toxicity, organism-based; conditions: salmonella enterica subsp. enterica serovar typhimurium; in short: as §1
Salmonella typhimurium [26] = assay: Genotoxicity in Salmonella typhimurium TA100 assessed as increase in number of revertants at 5 mg/ml in presence of aroclor-1254-induced Sprague-Dawley rat liver S9 fraction by Ames-MPF assay relative to control; type: toxicity, organism-based; conditions: salmonella enterica subsp. enterica serovar typhimurium; in short: as §1
Salmonella typhimurium [27] = assay: Genotoxicity in Salmonella typhimurium TA100 assessed as increase in number of revertants at 0.156 mg/ml in absence of aroclor-1254-induced Sprague-Dawley rat liver S9 fraction by Ames-MPF assay relative to control; type: toxicity, organism-based; conditions: salmonella enterica subsp. enterica serovar typhimurium; in short: as §1
Salmonella typhimurium [28] = assay: Genotoxicity in Salmonella typhimurium TA100 assessed as increase in number of revertants at 0.3125 mg/ml in absence of aroclor-1254-induced Sprague-Dawley rat liver S9 fraction by Ames-MPF assay relative to control; type: toxicity, organism-based; conditions: salmonella enterica subsp. enterica serovar typhimurium; in short: as §1
Salmonella typhimurium [29] = assay: Genotoxicity in Salmonella typhimurium TA100 assessed as increase in number of revertants at 0.625 mg/ml in absence of aroclor-1254-induced Sprague-Dawley rat liver S9 fraction by Ames-MPF assay relative to control; type: toxicity, organism-based; conditions: salmonella enterica subsp. enterica serovar typhimurium; in short: as §1
Salmonella typhimurium [30] = assay: Genotoxicity in Salmonella typhimurium TA100 assessed as increase in number of revertants at 1.25 mg/ml in absence of aroclor-1254-induced Sprague-Dawley rat liver S9 fraction by Ames-MPF assay relative to control; type: toxicity, organism-based; conditions: salmonella enterica subsp. enterica serovar typhimurium; in short: as §1
Salmonella typhimurium [31] = assay: Genotoxicity in Salmonella typhimurium TA100 assessed as increase in number of revertants at 2.5 mg/ml in absence of aroclor-1254-induced Sprague-Dawley rat liver S9 fraction by Ames-MPF assay relative to control; type: toxicity, organism-based; conditions: salmonella enterica subsp. enterica serovar typhimurium; in short: as §1
Salmonella typhimurium [32] = assay: Genotoxicity in Salmonella typhimurium TA100 assessed as increase in number of revertants at 5 mg/ml in absence of aroclor-1254-induced Sprague-Dawley rat liver S9 fraction by Ames-MPF assay relative to control; type: toxicity, organism-based; conditions: salmonella enterica subsp. enterica serovar typhimurium; in short: as §1

T1 sequence (O42275 whole entry): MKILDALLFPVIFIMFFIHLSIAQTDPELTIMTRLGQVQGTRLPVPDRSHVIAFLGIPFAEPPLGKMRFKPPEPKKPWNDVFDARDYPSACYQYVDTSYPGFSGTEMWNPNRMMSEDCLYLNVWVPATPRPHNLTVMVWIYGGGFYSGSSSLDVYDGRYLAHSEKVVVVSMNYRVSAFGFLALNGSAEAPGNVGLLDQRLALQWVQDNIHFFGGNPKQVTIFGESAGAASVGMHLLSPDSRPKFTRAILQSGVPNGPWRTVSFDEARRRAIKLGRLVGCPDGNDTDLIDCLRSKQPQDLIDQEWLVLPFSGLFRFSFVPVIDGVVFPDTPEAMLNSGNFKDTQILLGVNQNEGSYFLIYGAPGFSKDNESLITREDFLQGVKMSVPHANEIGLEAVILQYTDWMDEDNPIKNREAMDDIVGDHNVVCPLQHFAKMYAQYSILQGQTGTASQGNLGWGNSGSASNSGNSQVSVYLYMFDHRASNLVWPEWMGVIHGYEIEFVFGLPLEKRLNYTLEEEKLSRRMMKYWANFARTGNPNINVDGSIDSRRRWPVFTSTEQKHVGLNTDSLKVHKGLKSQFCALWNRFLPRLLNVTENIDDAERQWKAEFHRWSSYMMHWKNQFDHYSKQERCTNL
Chain of Acetylcholinesterase (Electrophorus electricus) (O42275 24-633 limits assumed): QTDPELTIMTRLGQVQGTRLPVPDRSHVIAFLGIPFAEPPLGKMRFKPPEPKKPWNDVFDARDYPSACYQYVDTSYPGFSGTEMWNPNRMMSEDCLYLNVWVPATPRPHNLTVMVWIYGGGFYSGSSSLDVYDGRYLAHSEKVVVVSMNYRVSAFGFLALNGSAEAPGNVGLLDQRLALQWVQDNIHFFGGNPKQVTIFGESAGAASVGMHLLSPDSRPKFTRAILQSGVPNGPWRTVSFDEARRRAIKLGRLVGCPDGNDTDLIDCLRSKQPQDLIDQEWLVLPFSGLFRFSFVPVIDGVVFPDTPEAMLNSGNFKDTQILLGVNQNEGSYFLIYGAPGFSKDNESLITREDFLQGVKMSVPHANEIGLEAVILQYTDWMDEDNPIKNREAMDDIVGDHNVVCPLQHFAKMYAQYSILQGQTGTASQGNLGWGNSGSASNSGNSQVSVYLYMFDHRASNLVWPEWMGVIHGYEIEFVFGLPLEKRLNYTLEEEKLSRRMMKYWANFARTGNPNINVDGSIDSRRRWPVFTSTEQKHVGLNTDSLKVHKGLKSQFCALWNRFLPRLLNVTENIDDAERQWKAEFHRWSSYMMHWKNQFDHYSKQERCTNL

COc1ccc(CN2CCN(CC(=O)Nc3nc4cc(OC)c(OC)cc4s3)CC2)cc1
inhibition [1]: > 50%
IC50 (Acetylcholinesterase [2]): 0.252 µM

COc1ccc(CN2CCN(CC(=O)Nc3nc4ccc(OC)cc4s3)CC2)cc1
inhibition [1]: > 50%
IC50 (Acetylcholinesterase [2]): 0.396 µM

COc1cc2nc(NC(=O)CN3CCN(Cc4ccc(C)cc4)CC3)sc2cc1OC
inhibition [1]: > 50%
IC50 (Acetylcholinesterase [2]): 0.215 µM

COc1ccc2nc(NC(=O)CN3CCN(Cc4ccc(C)cc4)CC3)sc2c1
inhibition [1]: > 50%
IC50 (Acetylcholinesterase [2]): 0.326 µM

COc1ccc2nc(NC(=O)CN3CCN(Cc4ccc(C(F)(F)F)cc4)CC3)sc2c1
inhibition [1]: > 50%
IC50 (Acetylcholinesterase [2]): 0.274 µM

COc1cc2nc(NC(=O)CN3CCN(CCN(C)C)CC3)sc2cc1OC
inhibition [1]: > 50%
inhibition [3]: > 50%
inhibition [4]: > 95%
inhibition [5]: 90%
IC50 (Acetylcholinesterase [2]): 0.0462 µM
Ki (Acetylcholinesterase [6]): 0.11 µM
IC50 at 24 h [7]: > 1000 µM
selectivity ratio [8]: 3
fold change (FC) (Salmonella typhimurium [9]): 0.22
fold change (FC) (Salmonella typhimurium [10]): 0.65
fold change (FC) (Salmonella typhimurium [11]): 0.97
fold change (FC) (Salmonella typhimurium [12]): 0.43
fold change (FC) (Salmonella typhimurium [13]): 0
fold change (FC) (Salmonella typhimurium [14]): 0
fold change (FC) (Salmonella typhimurium [15]): 0.87
fold change (FC) (Salmonella typhimurium [16]): 1.14
fold change (FC) (Salmonella typhimurium [17]): 1.03
fold change (FC) (Salmonella typhimurium [18]): 0.33
fold change (FC) (Salmonella typhimurium [19]): 0.33
fold change (FC) (Salmonella typhimurium [20]): 0.11
fold change (FC) (Salmonella typhimurium [21]): 0.78
fold change (FC) (Salmonella typhimurium [22]): 0.55
fold change (FC) (Salmonella typhimurium [23]): 0.55
fold change (FC) (Salmonella typhimurium [24]): 1.09
fold change (FC) (Salmonella typhimurium [25]): 0.55
fold change (FC) (Salmonella typhimurium [26]): 0.47
fold change (FC) (Salmonella typhimurium [27]): 0.66
fold change (FC) (Salmonella typhimurium [28]): 0.49
fold change (FC) (Salmonella typhimurium [29]): 0.27
fold change (FC) (Salmonella typhimurium [30]): 0.27
fold change (FC) (Salmonella typhimurium [31]): 0
fold change (FC) (Salmonella typhimurium [32]): 0

COc1ccc2nc(NC(=O)CN3CCN(Cc4ccc(Cl)cc4)CC3)sc2c1
inhibition [1]: > 50%
inhibition [4]: > 95%
inhibition [5]: 90%
IC50 (Acetylcholinesterase [2]): 0.22 µM
